Experimental data as given in PubChem BioAssay AID504418 (Johns Hopkins Ion Channel Center, 2011).
The source made the active and inactive calls.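 How the source made its calls: active means compound raising or lowering KCNQ1 potassium channel current, with its KCNE1 partner, at some dose, giving a dose response curve; inactive means no effect at any dose or no curve.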

Molecular target: Potassium voltage-gated channel subfamily KQT member 1 (Homo sapiens) + Potassium voltage-gated channel subfamily E member 1 (Homo sapiens) (UniProt P15382+P51787)
Sequence (O88943 whole entry, looked up): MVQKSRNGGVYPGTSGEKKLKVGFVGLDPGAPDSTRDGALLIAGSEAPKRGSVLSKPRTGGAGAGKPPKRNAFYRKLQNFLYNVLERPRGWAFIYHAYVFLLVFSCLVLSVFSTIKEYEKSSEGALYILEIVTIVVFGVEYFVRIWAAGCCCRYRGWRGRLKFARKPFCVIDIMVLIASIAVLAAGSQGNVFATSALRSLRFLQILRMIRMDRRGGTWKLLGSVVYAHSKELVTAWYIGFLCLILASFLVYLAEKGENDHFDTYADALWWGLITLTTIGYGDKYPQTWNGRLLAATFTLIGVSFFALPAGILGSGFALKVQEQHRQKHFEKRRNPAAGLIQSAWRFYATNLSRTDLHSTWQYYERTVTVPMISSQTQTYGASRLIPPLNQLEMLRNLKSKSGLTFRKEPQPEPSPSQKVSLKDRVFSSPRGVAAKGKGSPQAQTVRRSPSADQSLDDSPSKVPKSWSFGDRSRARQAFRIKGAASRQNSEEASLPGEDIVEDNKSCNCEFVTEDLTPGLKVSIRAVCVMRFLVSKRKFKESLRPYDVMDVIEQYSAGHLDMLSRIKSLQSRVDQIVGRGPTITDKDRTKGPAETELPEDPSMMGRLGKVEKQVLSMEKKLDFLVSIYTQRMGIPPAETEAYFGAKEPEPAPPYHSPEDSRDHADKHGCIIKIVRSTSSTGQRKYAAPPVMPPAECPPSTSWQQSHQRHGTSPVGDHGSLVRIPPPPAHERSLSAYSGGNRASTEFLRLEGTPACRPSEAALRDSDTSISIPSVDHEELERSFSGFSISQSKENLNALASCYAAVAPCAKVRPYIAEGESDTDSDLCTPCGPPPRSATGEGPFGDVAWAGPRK
Sequence (P51787 whole entry, looked up): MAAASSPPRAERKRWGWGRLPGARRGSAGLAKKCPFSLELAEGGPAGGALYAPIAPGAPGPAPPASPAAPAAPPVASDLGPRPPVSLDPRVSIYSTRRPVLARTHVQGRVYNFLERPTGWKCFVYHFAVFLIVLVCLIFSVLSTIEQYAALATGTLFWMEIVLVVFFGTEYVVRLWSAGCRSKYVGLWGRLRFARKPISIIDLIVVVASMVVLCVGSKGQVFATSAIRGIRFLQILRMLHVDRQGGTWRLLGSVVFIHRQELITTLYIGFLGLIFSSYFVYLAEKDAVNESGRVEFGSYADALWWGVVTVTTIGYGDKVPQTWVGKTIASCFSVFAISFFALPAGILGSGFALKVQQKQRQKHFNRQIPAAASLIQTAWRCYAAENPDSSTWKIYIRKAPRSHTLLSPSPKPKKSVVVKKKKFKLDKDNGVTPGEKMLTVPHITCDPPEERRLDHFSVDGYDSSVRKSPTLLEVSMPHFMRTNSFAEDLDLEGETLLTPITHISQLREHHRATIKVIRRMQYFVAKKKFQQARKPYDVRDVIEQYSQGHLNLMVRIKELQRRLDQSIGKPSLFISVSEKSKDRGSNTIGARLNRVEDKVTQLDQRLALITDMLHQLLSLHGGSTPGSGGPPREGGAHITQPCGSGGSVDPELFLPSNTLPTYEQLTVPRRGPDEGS
Experiment: activity at KCNQ1/E1 potassium channel – Tl flux, KCNQ1/E1-expressing cells, selectivity assay for KCNQ2 activator project, dose response (AID 504418)
Conditions: KCNQ1/KCNE1 expressing cells, FluxOR thallium flux; series mostly up to 30 µM
In short: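 Test system: CHO cell line expressing human KCNQ1/KCNE1 potassium channel / Probe or stimulus: K2SO4 and Tl2SO4 stimulus, 12.5 mM each as 5x stock / Incubation: FluxOR dye loading 90 min, compound exposure 20 min, room temperature / Signal: FluxOR thallium-flux kinetic fluorescence / Evaluation: normalized fluorescence ratio, percent change from vehicle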

outcome, inactive:
Cc1cc(C)c(NC(=O)CC(C)(C)C)c(Cl)c1
Cc1cccc(C)c1NC(=O)C1CC2CCC1C2 (stereo not given)
Cc1ccc(C)c(NC(=O)C2CC3CCC2C3)c1 (stereo not given)
Cc1cc(C)c(NC(=O)C2CC3CCC2C3)c(C)c1 (stereo not given)
CCCCC(=O)Nc1c(C)cc(C)cc1Cl
